From ChEMBL document CHEMBL1156988, “Synthesis and antibacterial studies of binaphthyl-based tripeptoids. Part 1” (2010)
≈ marks a conversion by molar mass, not a printed value.

Experiments:
Staphylococcus aureus [1] = experiment: Antibacterial activity against Staphylococcus aureus 6538P after overnight incubation; format: functional
How it was run: (§1)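 Strains were grown in Luria Broth. Overnight stationary-phase cultures were diluted 1:1000 into fresh medium with twofold compound dilutions, highest typically 128 µg/ml, in 96-well plates. Incubated overnight at 37 °C. MIC recorded as the […].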

Enterococcus faecium [2] = experiment: Antibacterial activity against vancomycin-resistant Enterococcus faecium 243 after overnight incubation
Enterococcus faecium [3] = experiment: Antibacterial activity against vancomycin-resistant Enterococcus faecium 449 after overnight incubation
Enterococcus faecium [4] = experiment: Antibacterial activity against vancomycin-resistant Enterococcus faecium 820 after overnight incubation
Enterococcus faecium [5] = experiment: Antibacterial activity against vancomycin-resistant Enterococcus faecium 987 after overnight incubation
[6] = test system: Staphylococcus epidermidis; experiment: Antibacterial activity against Staphylococcus epidermidis ATCC 700562 after overnight incubation; format: functional
Staphylococcus aureus [7] = experiment: Antibacterial activity against vancomycin intermediate Staphylococcus aureus after overnight incubation; format: functional; how it was run: as §1
[8] = Staphylococcus aureus, 6538P, read-out: MIC
[9] = Enterococcus faecium, 243, read-out: MIC
[10] = Enterococcus faecium, 449, read-out: MIC
[11] = Enterococcus faecium, 820, read-out: MIC
[12] = Enterococcus faecium, 987, read-out: MIC

MIC (Staphylococcus aureus [7]; read-out: MIC) [µg/mL]	SMILES	MIC (Staphylococcus aureus [1]; [8]) [µg/mL]	MIC (Enterococcus faecium [2]; [9]) [µg/mL]	MIC (Enterococcus faecium [3]; [10]) [µg/mL]	MIC (Enterococcus faecium [4]; [11]) [µg/mL]	MIC (Enterococcus faecium [5]; [12]) [µg/mL]	MIC [6] [µg/mL]	MIC (Staphylococcus aureus [1]) [µg/mL]	MIC (Enterococcus faecium [2]) [µg/mL]	MIC (Enterococcus faecium [3]) [µg/mL]	MIC (Enterococcus faecium [4]) [µg/mL]	MIC (Enterococcus faecium [5]) [µg/mL]	MIC (Staphylococcus aureus [7]) [µg/mL]
–	CC(C)CCOc1ccc2ccccc2c1-c1c(OCC(=O)N[C@H](CCCCN)C(=O)N[C@H](CCNC(=N)N)C(=O)N[C@@H](CC(C)C)C(=O)OCc2ccccc2)ccc2ccccc12.Cl.Cl	2.6	52.1	31.3	27.8	52.1	–	–	–	–	–	–	–
–	CC(C)CCOc1ccc2ccccc2c1-c1c(OCC(=O)N[C@H](CCCCN)C(=O)N[C@H](CCCN)C(=O)N[C@@H](CC(C)C)C(=O)OCc2ccccc2)ccc2ccccc12.Cl.Cl	1.95	62.5	31.3	15.6	62.5	–	–	–	–	–	–	–
–	CNC(=N)NCCC[C@@H](NC(=O)[C@@H](CCCCN)NC(=O)COc1ccc2ccccc2c1-c1c(OCCC(C)C)ccc2ccccc12)C(=O)N[C@@H](CC(C)C)C(=O)OCc1ccccc1.Cl.Cl	3.13	25	25	25	25	3.13	–	–	–	–	–	–
–	CC(C)CCOc1ccc2ccccc2c1-c1c(OCC(=O)N[C@H](CCCCN)C(=O)N[C@H](CCCCN)C(=O)N[C@@H](CC(C)C)C(=O)OCc2ccccc2)ccc2ccccc12.Cl.Cl	1.95	62.5	31.3	26.1	62.5	1.95	–	–	–	–	–	–
–	CC(C)CCOc1ccc2ccccc2c1-c1c(OCC(=O)N[C@H](CCCCN)C(=O)N[C@H](CCCNC(=N)N)C(=O)N[C@H](CC(C)C)C(=O)OCc2ccccc2)ccc2ccccc12.Cl.Cl	3.9	31.3	15.6	15.6	31.3	–	–	–	–	–	–	–
–	C=CCOc1ccc2ccccc2c1-c1c(OCC(=O)N[C@H](CCCCN)C(=O)N[C@H](CCCNC(=N)N)C(=O)N[C@@H](CC=C)C(=O)OCc2cccc3ccccc23)ccc2ccccc12.Cl.Cl	15.6	> 125	125	125	> 125	–	–	–	–	–	–	–
–	C=CC[C@H](NC(=O)[C@@H](CCCNC(=N)N)NC(=O)[C@@H](CCCCN)NC(=O)COc1ccc2ccccc2c1-c1c(OCCC(C)C)ccc2ccccc12)C(=O)OCc1ccccc1.Cl.Cl	3.9	31.3	15.6	15.6	31.3	–	–	–	–	–	–	–
–	CC(C)CCOc1ccc2ccccc2c1-c1c(OCC(=O)N[C@H](CCCNC(=N)N)C(=O)N[C@H](CCCNC(=N)N)C(=O)N[C@@H](CC(C)C)C(=O)OCc2ccccc2)ccc2ccccc12.Cl.Cl	1.95	62.5	31.3	15.6	31.3	19.5	–	–	–	–	–	–
–	C=CCOc1ccc2ccccc2c1-c1c(OCC(=O)NCC(=O)NCC(=O)N[C@@H](CC=C)C(=O)OCc2ccccc2)ccc2ccccc12	3.9 (≈ 5.69 µM)	62.5 (≈ 91.1 µM)	31.3 (≈ 45.6 µM)	15.6 (≈ 22.7 µM)	31.3 (≈ 45.6 µM)	3.9 (≈ 5.69 µM)	–	–	–	–	–	–
–	C=CCOc1ccc2ccccc2c1-c1c(OCC(=O)N[C@H](CCCNC(=N)N)C(=O)OCc2ccccc2)ccc2ccccc12.Cl	3.3	62.5	62.5	62.5	62.5	–	–	–	–	–	–	–
–	C=CCOc1ccc2ccccc2c1-c1c(OCCCC(=O)N[C@H](CCCNC(=N)N)C(=O)OCc2ccccc2)ccc2ccccc12.Cl	3.9	62.5	62.5	62.5	125	–	–	–	–	–	–	–
4	CC(C)CCOC(=O)[C@H](CC(C)C)NC(=O)[C@@H](CCCNC(=N)N)NC(=O)[C@@H](CCCCN)NC(=O)COc1ccc2ccccc2c1-c1c(OCCC(C)C)ccc2ccccc12.Cl.Cl	–	–	–	–	–	–	–	–	–	–	–	–
4	CC(C)CCOc1ccc2ccccc2c1-c1c(OCC(=O)N[C@H](CCCCN)C(=O)N[C@H](CCCNC(=N)N)C(=O)N[C@@H](CC(C)C)c2ncc(Cc3ccccc3)o2)ccc2ccccc12.Cl.Cl	–	–	–	–	–	–	–	–	–	–	–	–
–	C=CCOc1ccc2ccccc2c1-c1c(OCC(=O)N[C@H](CCCCN)C(=O)N[C@H](CCCNC(=N)N)C(=O)N[C@@H](Cc2ccccc2)C(=O)OC)ccc2ccccc12.Cl.Cl (stereo in doubt; 81)	3.9	125	125	125	125	–	–	–	–	–	–	–
–	C=CCOc1ccc2ccccc2c1-c1c(OCC(=O)N[C@H](CCCCN)C(=O)N[C@H](CCCNC(=N)N)C(=O)N[C@@H](Cc2ccccc2)C(=O)OC)ccc2ccccc12.Cl.Cl (stereo in doubt; 82)	–	–	–	–	–	–	7.8	125	125	125	125	–
–	CN[C@H](CC(C)C)C(=O)N[C@H]1C(=O)N[C@@H](CC(N)=O)C(=O)N[C@H]2C(=O)N[C@H]3C(=O)N[C@H](C(=O)N[C@H](C(=O)O)c4cc(O)cc(O)c4-c4cc3ccc4O)[C@H](O)c3ccc(c(Cl)c3)Oc3cc2cc(c3O[C@@H]2O[C@H](CO)[C@@H](O)[C@H](O)[C@H]2O[C@H]2C[C@](C)(N)[C@H](O)[C@H](C)O2)Oc2ccc(cc2Cl)[C@H]1O [VANCOMYCIN]	1.56 (≈ 1.08 µM)	1.56 (≈ 1.08 µM)	> 25	> 25	3.13 (≈ 2.16 µM)	3.13 (≈ 2.16 µM)	–	–	–	–	–	6 (≈ 4.14 µM)
